Experimental data taken from ChEMBL document CHEMBL2429786, “New serotonin 5-HT1A receptor agonists endowed with antinociceptive activity in vivo” (J Med Chem, 2013).
Calls of active or inactive are those of the source. The rule behind the calls is not given here.

Assays:
Homo sapiens [1] = species: Homo sapiens; experiment: Displacement of [125I]Tyr11-somatostatin-14 from somatostatin receptor (unknown origin) at 1 uM after 60 mins
[2] = target: Mu-type opioid receptor (Homo sapiens) (UniProt P35372); experiment: Displacement of [3H]DAMGO from mu opioid receptor (unknown origin) at 1 uM after 120 mins
Sequence of Mu-type opioid receptor (Homo sapiens) (P35372 whole entry): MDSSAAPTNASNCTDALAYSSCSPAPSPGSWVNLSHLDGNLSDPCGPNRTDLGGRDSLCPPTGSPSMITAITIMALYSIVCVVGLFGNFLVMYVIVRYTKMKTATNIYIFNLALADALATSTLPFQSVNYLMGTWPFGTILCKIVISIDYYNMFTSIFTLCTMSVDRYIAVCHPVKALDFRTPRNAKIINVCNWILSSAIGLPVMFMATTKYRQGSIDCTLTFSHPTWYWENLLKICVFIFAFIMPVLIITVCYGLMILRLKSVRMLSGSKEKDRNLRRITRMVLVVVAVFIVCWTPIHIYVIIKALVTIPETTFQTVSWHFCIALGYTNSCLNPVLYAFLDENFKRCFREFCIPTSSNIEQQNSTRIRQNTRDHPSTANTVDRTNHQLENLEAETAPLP

Homo sapiens [3] = species: Homo sapiens; experiment: Displacement of [3H]DADLE from delta2 opioid receptor (unknown origin) at 1 uM after 120 mins
Homo sapiens [4] = species: Homo sapiens; experiment: Displacement of [3H]CGP54626 from GABAB receptor (unknown origin) at 1 uM after 120 mins
[5] = target: Cannabinoid receptor 2 (Homo sapiens) (UniProt P34972); experiment: Displacement of [3H]WIN55212-2 from CB2 receptor (unknown origin) at 1 uM after 120 mins
Sequence of Cannabinoid receptor 2 (Homo sapiens) (P34972 whole entry): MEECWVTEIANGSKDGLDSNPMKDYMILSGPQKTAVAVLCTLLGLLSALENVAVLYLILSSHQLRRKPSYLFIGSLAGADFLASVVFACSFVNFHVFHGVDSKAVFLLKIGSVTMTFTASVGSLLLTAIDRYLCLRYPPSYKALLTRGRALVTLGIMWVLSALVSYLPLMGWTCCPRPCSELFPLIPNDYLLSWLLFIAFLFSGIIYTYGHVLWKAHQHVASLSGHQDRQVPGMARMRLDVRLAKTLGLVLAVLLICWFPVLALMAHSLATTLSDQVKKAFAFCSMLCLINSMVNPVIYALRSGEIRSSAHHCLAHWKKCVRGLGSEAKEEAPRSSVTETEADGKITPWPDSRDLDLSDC

[6] = target: Adrenergic receptor alpha-2 (Homo sapiens) (UniProt P08913+P18825+P18089); experiment: Displacement of [3H]RX 821002 from alpha2-adrenergic receptor (unknown origin) at 1 uM after 60 mins
Mus musculus [7] = experiment: Antinociceptive activity in CD-1 mouse assessed as reduction of formalin-induced paw licking activity at 30 mg/kg, po administered 30 mins prior to formalin-challenge measured after 15 to 30 mins; assay type: functional, organism-based; design: dose 30 mg/kg
Mus musculus [8] = experiment: Antinociceptive activity in CD-1 mouse assessed as reduction of formalin-induced paw licking activity at 30 mg/kg, po administered 30 mins prior to formalin-challenge measured after 5 mins; assay type: functional, organism-based; design: dose 30 mg/kg
Mus musculus [9] = experiment: Antinociceptive activity in CD-1 mouse assessed as reduction of formalin-induced paw licking activity at 3 mg/kg, ip administered 15 mins prior to formalin-challenge measured after 5 mins; assay type: functional, organism-based; design: dose 3 mg/kg
Albumin = Albumin (Homo sapiens, UniProt P02768); experiment: Binding affinity to human serum albumin at 5 uM after 12 mins by HPLC-MS analysis relative to control; assay type: ADME; settings: isolated protein, 0.2 h
Sequence of Albumin (P02768 whole entry): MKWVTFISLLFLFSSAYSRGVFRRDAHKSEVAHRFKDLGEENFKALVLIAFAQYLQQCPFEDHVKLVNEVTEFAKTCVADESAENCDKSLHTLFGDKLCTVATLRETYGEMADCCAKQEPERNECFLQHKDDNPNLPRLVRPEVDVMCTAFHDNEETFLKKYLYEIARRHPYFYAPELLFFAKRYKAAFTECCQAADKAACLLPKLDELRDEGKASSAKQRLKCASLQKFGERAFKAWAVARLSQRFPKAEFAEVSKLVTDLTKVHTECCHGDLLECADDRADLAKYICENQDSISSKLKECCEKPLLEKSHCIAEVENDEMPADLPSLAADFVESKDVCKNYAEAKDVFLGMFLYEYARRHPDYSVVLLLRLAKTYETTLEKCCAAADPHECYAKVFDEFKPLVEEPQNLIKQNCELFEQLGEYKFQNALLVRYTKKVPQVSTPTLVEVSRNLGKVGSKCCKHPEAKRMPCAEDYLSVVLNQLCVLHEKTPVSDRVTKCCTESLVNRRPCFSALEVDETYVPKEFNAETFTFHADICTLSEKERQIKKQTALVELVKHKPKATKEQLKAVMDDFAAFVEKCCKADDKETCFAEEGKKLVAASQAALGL

[10] = Half life in mouse liver microsomes at 1 to 5 uM by HPLC-MS analysis; assay type: ADME, Microsome
[11] = Half life in human liver microsomes at 1 to 5 uM by HPLC-MS analysis; assay type: ADME, Microsome
Summary of the method: (§1)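 Incubation mixtures pre-equilibrated at 37 °C with NADPH and MgCl2, then rat or human liver microsomes added to start the reaction. Aliquots were withdrawn and quenched at several time points, and percent parent remaining was measured by HPLC-MS and plotted against time. t1/2 was taken from the slope of peak area over time and used to calculate CLint.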

[12] = Half life in Sprague-Dawley rat liver microsomes at 1 to 5 uM by HPLC-MS analysis; assay type: ADME, Microsome; summary of the method: as §1
Mus musculus [13] = species: Mus musculus; experiment: Hypothermic activity in Swiss mouse assessed as change in rectal temperature after 60 mins; assay type: functional; settings: 1 h, read-out: MED
[14] = target: T1, 5-hydroxytryptamine receptor 1A (Rattus norvegicus, UniProt P19327); experiment: Displacement of [3H]-8-OH-DPAT from 5-HT1A receptor in Sprague-Dawley rat cerebral cortex after 15 mins; assay type: tissue-based
T1 sequence (P19327 whole entry): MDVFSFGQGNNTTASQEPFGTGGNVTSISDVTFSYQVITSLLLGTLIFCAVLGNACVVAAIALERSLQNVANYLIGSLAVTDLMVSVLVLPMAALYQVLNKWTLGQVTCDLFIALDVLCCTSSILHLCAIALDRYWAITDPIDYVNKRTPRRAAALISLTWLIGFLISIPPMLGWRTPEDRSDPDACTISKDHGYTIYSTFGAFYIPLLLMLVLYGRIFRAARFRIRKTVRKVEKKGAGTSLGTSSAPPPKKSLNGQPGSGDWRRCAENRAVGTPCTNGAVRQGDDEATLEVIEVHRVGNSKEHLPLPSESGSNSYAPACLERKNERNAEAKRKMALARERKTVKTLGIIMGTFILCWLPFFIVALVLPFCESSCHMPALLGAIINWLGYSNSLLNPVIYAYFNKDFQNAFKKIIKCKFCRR

## CCOc1ccccc1OCCNCCCCN1C(=O)C2CCCN2C1=O.Cl (stereo not given)
Homo sapiens [1]
  inhibition: inactive
[2]
  inhibition: inactive
Homo sapiens [3]
  inhibition: inactive
Homo sapiens [4]
  inhibition: inactive
[5]
  inhibition: inactive
[6]
  inhibition: inactive
Mus musculus [7]
  Activity: Active
Mus musculus [8]
  Activity: Active
Mus musculus [9]
  Activity: Active
Albumin
  Activity: 25%
[10]
  half-life at up to 5 µM: 29.5 min
[11]
  half-life at up to 5 µM: 179 min
[12]
  half-life at up to 5 µM: 13.1 min
Mus musculus [13]
  minimal effective dose: 0.875 mg/kg
[14]
  Ki: 2.3 nM
